{
  "source": "ChEMBL document CHEMBL4371071",
  "about": "“Muscarinic agonist, (±)-quinuclidin-3-yl-(4-fluorophenethyl)(phenyl)carbamate: High affinity, but low subtype selectivity for human M1 - M5 muscarinic acetylcholine receptors” (Bioorg Med Chem Lett, 2019)",
  "key": {"[1]": {"biological_target": "T1, Muscarinic acetylcholine receptor M1 (Homo sapiens, UniProt P11229)", "T1 sequence (P11229 whole entry)": "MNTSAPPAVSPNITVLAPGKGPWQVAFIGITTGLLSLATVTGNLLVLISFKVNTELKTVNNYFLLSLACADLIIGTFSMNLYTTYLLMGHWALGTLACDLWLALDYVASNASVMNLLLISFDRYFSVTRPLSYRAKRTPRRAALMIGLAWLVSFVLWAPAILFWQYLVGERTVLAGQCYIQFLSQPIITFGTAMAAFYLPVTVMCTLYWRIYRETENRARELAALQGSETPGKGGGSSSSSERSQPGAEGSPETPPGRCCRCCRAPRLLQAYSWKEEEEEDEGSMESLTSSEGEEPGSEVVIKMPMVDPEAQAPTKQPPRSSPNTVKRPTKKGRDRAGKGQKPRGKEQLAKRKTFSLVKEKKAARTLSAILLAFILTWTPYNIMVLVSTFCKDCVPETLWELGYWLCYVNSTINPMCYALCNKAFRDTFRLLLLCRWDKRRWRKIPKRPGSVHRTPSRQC", "assay": "Displacement of [3H]NMS from human M1 AChR expressed in CHO cell membranes after 1 to 2 hrs by liquid scintillation spectrometry method", "format": "cell-based"}, "[2]": {"biological_target": "T2, Muscarinic acetylcholine receptor M2 (Homo sapiens, UniProt P08172)", "T2 sequence (P08172 whole entry)": "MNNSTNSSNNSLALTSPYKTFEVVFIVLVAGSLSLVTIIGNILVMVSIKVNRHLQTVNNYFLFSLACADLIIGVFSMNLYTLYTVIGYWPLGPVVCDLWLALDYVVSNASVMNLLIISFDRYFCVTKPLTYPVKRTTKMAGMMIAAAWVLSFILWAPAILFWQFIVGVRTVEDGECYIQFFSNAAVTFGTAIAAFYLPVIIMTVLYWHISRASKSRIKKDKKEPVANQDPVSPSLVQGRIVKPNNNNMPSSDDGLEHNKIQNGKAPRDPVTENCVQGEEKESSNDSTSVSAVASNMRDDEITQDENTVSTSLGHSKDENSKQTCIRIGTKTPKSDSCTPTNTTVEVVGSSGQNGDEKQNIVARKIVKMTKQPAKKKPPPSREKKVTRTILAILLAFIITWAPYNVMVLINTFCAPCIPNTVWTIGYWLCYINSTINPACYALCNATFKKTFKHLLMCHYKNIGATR", "assay": "Displacement of [3H]NMS from human M2 AChR expressed in CHO cell membranes after 1 to 2 hrs by liquid scintillation spectrometry method", "summary_of_the_method": "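CHO membranes expressing the human subtype (20 µg protein/well) with 0.3 nM [3H]NMS and analog (1 nM–100 µM) in 50 mM Tris-HCl pH 7.4, 2 h at 25 °C. […] Filtered on GF/B, washed, counted by scintillation. IC50 taken from curves to give Ki; three independent experiments in duplicate.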"}, "[3]": {"biological_target": "Muscarinic acetylcholine receptor M3 (Homo sapiens, UniProt P20309)", "sequence (P20309 whole entry)": "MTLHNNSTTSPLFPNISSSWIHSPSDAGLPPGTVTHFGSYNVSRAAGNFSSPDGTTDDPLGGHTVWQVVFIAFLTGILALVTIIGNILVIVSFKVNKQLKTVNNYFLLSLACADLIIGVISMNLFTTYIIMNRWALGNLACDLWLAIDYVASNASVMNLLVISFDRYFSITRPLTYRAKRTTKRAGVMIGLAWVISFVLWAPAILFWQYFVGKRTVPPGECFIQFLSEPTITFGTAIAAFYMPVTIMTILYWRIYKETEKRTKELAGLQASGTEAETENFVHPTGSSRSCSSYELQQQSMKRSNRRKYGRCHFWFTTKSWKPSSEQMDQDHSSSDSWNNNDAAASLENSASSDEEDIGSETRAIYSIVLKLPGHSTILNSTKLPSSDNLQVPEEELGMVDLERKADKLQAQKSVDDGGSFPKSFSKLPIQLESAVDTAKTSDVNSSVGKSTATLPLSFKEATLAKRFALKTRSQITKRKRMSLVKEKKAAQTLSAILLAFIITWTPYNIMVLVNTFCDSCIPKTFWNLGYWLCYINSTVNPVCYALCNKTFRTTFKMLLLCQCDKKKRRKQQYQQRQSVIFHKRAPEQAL", "assay": "Displacement of [3H]NMS from human M3 AChR expressed in CHO cell membranes after 1 to 2 hrs by liquid scintillation spectrometry method", "format": "cell-based"}, "Homo sapiens": {"organism": "Homo sapiens", "assay": "Selectivity ratio of Ki for displacement of [3H]NMS from human M2 AChR expressed in CHO cell membranes to Ki for displacement of [3H]NMS from human M3 AChR expressed in CHO cell membranes"}, "[4]": {"biological_target": "T3, Muscarinic acetylcholine receptor M4 (Homo sapiens, UniProt P08173)", "T3 sequence (P08173 whole entry)": "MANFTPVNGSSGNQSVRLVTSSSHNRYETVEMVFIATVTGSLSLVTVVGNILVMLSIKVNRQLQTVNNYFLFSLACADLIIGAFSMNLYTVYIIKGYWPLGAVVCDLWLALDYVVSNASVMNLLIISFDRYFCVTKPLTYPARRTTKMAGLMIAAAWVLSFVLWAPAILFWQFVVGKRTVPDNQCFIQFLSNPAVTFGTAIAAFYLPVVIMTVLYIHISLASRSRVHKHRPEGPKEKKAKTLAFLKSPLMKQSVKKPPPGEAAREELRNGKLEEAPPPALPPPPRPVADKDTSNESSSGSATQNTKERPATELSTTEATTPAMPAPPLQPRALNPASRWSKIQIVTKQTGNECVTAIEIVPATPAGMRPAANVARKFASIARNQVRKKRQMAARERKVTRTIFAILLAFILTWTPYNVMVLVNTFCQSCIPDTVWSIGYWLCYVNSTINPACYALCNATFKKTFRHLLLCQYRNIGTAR", "assay": "Displacement of [3H]NMS from human M4 AChR expressed in CHO cell membranes after 1 to 2 hrs by liquid scintillation spectrometry method", "summary_of_the_method": "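Human M4-expressing CHO membranes (20 µg protein/well) incubated 2 h at 25 °C with 0.3 nM [3H]NMS and analog (1 nM–100 µM) in 50 mM Tris–HCl pH 7.4. […] Filtered, washed, counted by scintillation. IC50 taken from inhibition curves, Ki from three independent duplicate experiments (mean ± SEM).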"}, "[5]": {"biological_target": "T4, Muscarinic acetylcholine receptor (Rattus norvegicus) (UniProt P08482+P08483+P08485+P08911+P10980)", "assay": "(§1) Agonist activity at muscarinic acetylcholine receptor in superfused rat striatal slices assessed as augmentation of oxotremorine-induced [3H]DA release at 0.1 to 10 uM preincubated for 35 mins in presence of [3H]DA followed by oxotremorine addition and measured after 25 mins by liquid scintillation spectroscopic method", "summary_of_the_method": "(§2)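 Rat striatal slices (500 µm) in Krebs' buffer pH 7.4 at 34 °C for 60 min, with 0.1 µM [3H]DA over the final 30 min. Superfused at 0.6 mL/min with 10 µM nomifensine and 10 µM pargyline; 5-min fractions. Basal outflow taken over 15 min, then test agent 35 min, then 100 µM oxotremorine 25 min. Overflow = summed radioactivity minus basal, by scintillation; n = 4–10.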"}, "[6]": {"biological_target": "T4, Muscarinic acetylcholine receptor (Rattus norvegicus)", "assay": "as §1, with “release at 1 to 10” for “release at 0.1 to 10”, “25 mins in presence of scopolamine by liquid” for “25 mins by liquid”", "format": "protein assay", "summary_of_the_method": "as §2"}},
  "note": "Calls of active or inactive are those of the source. The rule behind the calls is not given here.",
  "data": [
    {"smiles": "O=C(OC1CN2CCC1CC2)N(CCc1ccc(F)cc1)c1ccccc1", "note": "(racemic)", "values": [
      {"measurement": "Ki", "setting": "[1]", "result": 2, "unit": "nM"},
      {"measurement": "Ki", "setting": "[2]", "result": 13, "unit": "nM"},
      {"measurement": "Ki", "setting": "[3]", "result": 2.6, "unit": "nM"},
      {"measurement": "Ratio Ki", "setting": "Homo sapiens", "result": 5},
      {"measurement": "Ki", "setting": "[4]", "result": 2.2, "unit": "nM"},
      {"measurement": "Activity", "setting": "[5]", "result": "Active"},
      {"measurement": "Activity", "setting": "[6]", "result": "inactive"}
    ]}
  ]
}
